ChEMBL document CHEMBL4513216, “Probing the Open Global Health Chemical Diversity Library for Multistage-Active Starting Points for Next-Generation Antimalarials” (ACS Infect Dis, 2020)

Test: Toxicity liver stage against HepG2, at 10uM
Type: cell-based
Design: test concentration 10 uM, cell line HepG2-A16-CD81EGFP
Conditions: human, HepG2-A16-CD81EGFP cells; read-out: INHIBITION
How it was run: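 Uninfected HepG2-A16-CD81EGFP cells, 3 × 10^3 per well, 1536-well, plated on prespotted compound at 10 μM final, parasite-free screening media added to match infected plates; puromycin 10 μM positive, DMSO 0.5% negative; run in parallel with 48 h PbLuc assay at 37 °C, 5% CO2; viability by CellTiter-Glo luminescence, normalized to controls.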

SMILES | cytotoxicity at 10 µM
O=C(CN1CCCC1Cn1cncn1)NCCOc1ccc(F)cc1 (stereo not given) | -3.56%
CCn1cnc(NC(=O)N2CCC(c3ccc(F)cc3)C2)n1 (stereo not given) | 4.17%
O[C@H]1CCN(CCCOc2ccccc2F)C[C@@]12CCCO2 | 1.14%
O=C(NCC(F)F)c1ccc(S(=O)(=O)NCCc2cn[nH]c2)cc1 | 5.5%
COCCN1CC[C@@H]2CN(Cc3cccnc3OC)C[C@@H]2C1 | 13.6%
CC(C)CN1C(=O)CO[C@@H]2CN(C(=O)NC(C)C)C[C@H]21 | -5.27%
CC(C)C(=O)NCC(=O)N(C)C1CCCN(C2Cc3ccccc3C2)C1 (stereo not given) | -7.79%
COc1cccc(CN2CCC3(CC(Nc4ccncn4)C3)C2)c1F (stereo not given) | 1.69%
Cc1cc(CN2C[C@@H]3CC[C@H]2CN(Cc2c(C)noc2C)C3)ccc1F | -6.74%
Cc1cc2c(N3CCC(N(C)Cc4cnn(C)c4)CC3)ncnc2s1 | -1.13%
CC(C)N1C(=O)CN(CCOCCO)CC1(C)C | 1.94%
COCCn1cncc1Cn1ncc2ccccc2c1=O | 1.77%
Cc1nccc([C@@H]2C[C@H]3CN(S(=O)(=O)c4ccccc4)C[C@H]3O2)n1 | 1.32%
O=C(C1CCCCO1)N1CCc2ncnc(NCCO)c2CC1 (stereo not given) | 7.94%
Cn1ccnc1C(=O)N1CCOC(Cc2ccccc2Cl)C1 (stereo not given) | -12.2%
O[C@H]1CCN(CC2CC2)[C@H]1Cc1ccncc1 | 0.165%
c1ccc(OCc2nnc3n2CCN(CC2CC2)C3)nc1 | -0.945%
OC1CCN(CCNc2ncc3c(n2)CCN3c2ccccc2)CC1 | 5.84%
COCCn1cc(C(=O)N2CCCC2c2cc(C)no2)ccc1=O (stereo not given) | -17.7%
CN(C)CC(=O)N1CCC2(CCN(Cc3cccc(F)c3)CC2)C1 | 1.11%
CNC1CCCN(Cc2noc(C3CC3)n2)C1 (stereo not given) | 0.95%
CCN(C(=O)c1ccc2nnc(C3CCN(S(C)(=O)=O)C3)n2c1)C(C)C (stereo not given) | -110%

SMILES | cytotoxicity at 10 µM
O=C(C1CCOc2ccccc2C1)N1Cc2cnn(CCO)c2C1 (stereo not given) | 4.61%
O=C(c1ccn(COc2ccc(F)cc2)n1)N1CCCCCC1 | 9.84%
Cc1cc2ccccc2n1CC(=O)NCC(=O)N1CCOCC1 | -7.7%
Cc1nc(C(C)C)sc1C(=O)N1CCN(C2CCSCC2)CC1 | 6.62%
CN1CCCC2(CC1)CCN(C(=O)CCc1ccccc1O)CC2 | -32.1%
COc1cccc(C(=O)NCC2CCN(C(=O)c3ccoc3)CC2)c1 | 15.9%
O=C(O)[C@]12CN(CC3CCC3)C[C@H]1CN(c1cnccn1)C2 | 8.16%
Cc1cnn(CC2CCCN2c2nn3cc(C)nc3s2)c1 (stereo not given) | -2.84%
CC(C)CNS(=O)(=O)c1ccc(C(=O)N(C)CCc2cn[nH]c2)cc1 | 4.48%
CCc1cnc(N2CC[C@H]3[C@@H]2CCC(=O)N3CC2CCOCC2)nc1 | 4.28%
Cc1ncc(COc2ccc(N(C)S(C)(=O)=O)cc2)s1 | 5.89%
CCc1nccn1C1CCCN(C(=O)c2ccc(C(N)=O)cn2)C1 (stereo not given) | 1.89%
O[C@@]1(CNCCOc2ccccc2)CCCN2CCCC[C@@H]21 | -2.96%
Cc1cnc2n(c1=O)C(CC(=O)NCc1ccc(Cl)cc1)CS2 (stereo not given) | -5.55%
CN1CCCN(CC(CC(=O)Nc2ccc(Cl)cc2)C(=O)O)CC1 (stereo not given) | -5.4%
O=C(COC1CCCCC1)N1CCN(C(=O)Cc2ccccn2)CC1 | -1.3%
CC[C@@H](Cn1ncc2ccccc2c1=O)NC(=O)c1cnc(C)cn1 | 7.92%
Cc1cccc(COC[C@H]2CC[C@H]3[C@H](CCN3C(=O)CC3CC3)O2)n1 | -4.66%
Cc1cnc(C(=O)N2CCCC3(CCN(c4cnn(C)c4)C3=O)C2)cn1 (stereo not given) | -5.79%
Cc1nn(C)c2ncc(NC(=O)N(C)Cc3cc(Cl)cn3C)cc12 | 2.73%
CN1CCN(Cc2cccnc2)C2(CCN(Cc3ccoc3)C2)C1=O (stereo not given) | -2.4%
Cc1cnn(CC2CCCN2CC(=O)Nc2cc(C(C)(C)C)no2)c1 (stereo not given) | -7.76%

SMILES | cytotoxicity at 10 µM
CCS(=O)(=O)CCNC1CCN(c2nc3ccc(Cl)cc3s2)CC1 | 32%
CC(C)(C)c1csc(CNC(=O)C2NCCc3[nH]cnc32)n1 (stereo not given) | -2.65%
O=C(c1ncccn1)N1C[C@@H]2CN(CC3CC3)CCO[C@@H]2C1 | 6.99%
COc1ccccc1CN(C)C(=O)NCc1c(C)cc(C)[nH]c1=O | -4.98%
CCS(=O)(=O)CCSc1ccc(Br)cc1 | -7%
COCCOc1ccc(-c2noc([C@@H]3CCCN3)n2)cn1 | -4.34%
O=C(CCCn1ccnc1)N[C@H]1CN(C2CCCC2)C[C@@H]1C1CC1 | 7.69%
Cc1cccc(CS(=O)(=O)Cc2ccn(C)c(=O)c2)c1 | 2.29%
CN(C)CCN(C(=O)Cc1ccc2c(c1)OCCO2)C1CCN(C)CC1 | 2.16%
c1ccc(COC2CCN(Cc3cc4n(n3)CCCNC4)CC2)nc1 | 2.59%
Cc1noc(C)c1C1CCCN1C(=O)c1cn2ccsc2n1 (stereo not given) | 12.3%
COc1cc(N2CC[C@@H](O)[C@@H]2Cc2cccnc2)ncn1 | -77.9%
CC(C)(O)CCc1cccc(C(=O)NCC2CN(S(C)(=O)=O)CCO2)c1 (stereo not given) | 2.29%
CC(C)(C)c1cnc(CNc2cccc(Cn3cnnc3)c2)o1 | 2.72%
CCc1c(C(=O)N2CCCC(N(C)C)C2)cnn1C(C)(C)C (stereo not given) | -0.088%
CC(CNC(=O)NCCCc1cc(N)n(-c2ccccc2)n1)N(C)C (stereo not given) | 11.9%
Cc1nc(CNc2nc(-c3ccco3)nc3c2CCNCC3)n[nH]1 | -9.08%
CCc1ccc(C(=O)N2CCCn3nnc(Cn4cccn4)c3C2)cc1 | 7.8%
Cc1cc(NCc2csc(C)n2)no1 | 9.48%
CC1CCCN(C(=O)NCC(F)F)C1 (stereo not given) | 13.6%
Fc1cccnc1N1CCC(NCc2cccc3cn[nH]c23)C1 (stereo not given) | 13.6%
O=C(NCC1CCCO1)c1cc(-c2cccnc2)c2cnccc2n1 (stereo not given) | 15.2%

SMILES | cytotoxicity at 10 µM
O=C(c1cccc(O)n1)N1CCC(O)(CN2CCC(F)(F)CC2)C1 (stereo not given) | 4.16%
COc1cccc(C(=O)N2CCN(C(=O)CCCc3cn[nH]c3)CC2)c1 | -1.3%
CCCN1CCN(C(=O)c2ccn(COc3ccc(F)cc3)n2)CC1 | 8.88%
O=C(c1cnccn1)N1CCCC2(CCN(c3ccccn3)C2)C1 (stereo not given) | 5.77%
CN(Cc1ccsc1)C(=O)COC(=O)c1cc(Cl)c[nH]1 | -3.73%
Cc1cc(NS(=O)(=O)c2cnc3onc(C)c3c2)no1 | 4.43%
Cn1cc(CN2CCC[C@]3(C(=O)O)CN(c4cnccn4)CC[C@@H]23)cn1 | -0.226%
CCO[C@H]1CC[C@H]2[C@H]1OCCN2C(=O)c1nn(C)c2ccccc12 | 7.28%
O=C(Cc1ccc(F)cc1Cl)N1C[C@@H](CN2CCC(O)CC2)[C@@H](CO)C1 | 9.32%
Cc1cc(C)n(CC(=O)N2CCCC(c3cc4cccnc4[nH]3)C2)n1 (stereo not given) | 8.3%
Cn1ncc(NCc2cccc(COC(C)(C)C)c2)c(Cl)c1=O | 42.2%
COC(=O)CCN1CCCC1c1cccc2c1OCCO2 (stereo not given) | 17.7%
CN1CCN(C)C(CNC(=O)N(C)Cc2ccc(Cl)c(F)c2)C1 (stereo not given) | 6.32%
COc1ccc2c(c1OC)Cc1c-2nc(N)c(C#N)c1C1CCOC1 (stereo not given) | 28.6%
Cc1nc(N)ncc1C(=O)N1CCCC(CCc2ccc(F)cc2)C1 (stereo not given) | -8.3%
CCc1ccc(C(=O)N2CCN(CC(C)O)CC2)o1 (stereo not given) | -8.18%
CC(C)C(C)NC(=O)CN1CCSCC1 (stereo not given) | -0.662%
CC(C)N(C)CC(=O)NC1CCc2nccn2C1 (stereo not given) | 17.8%
O=C1COC2(CCN(S(=O)(=O)C3CC3)CC2)CN1c1cccnc1 | -1.69%
Cc1nc(NC2CC2)c2c(n1)c(C)nn2C | -3.79%
Cc1oc(-c2ccco2)nc1CC(=O)NCC(C)(C)N(C)C | -13.9%
O=C(CN(C1=NCCCC1)c1ccccc1)c1ccccc1 | -0.239%

SMILES | cytotoxicity at 10 µM
CCOC(=O)CNC(=O)NCc1cccn1Cc1ccccc1F | -2.24%
COc1cc(CN2CC[C@@]3(CCCO3)[C@@H](O)C2)ccc1F | -3.14%
CCN1C(=O)C(c2ccccc2)CC12CCN(Cc1cccnc1)CC2 (stereo not given) | 4.65%
COCC(=O)N1CCC2(CCN(c3cnn(C)c3)C2=O)C1 (stereo not given) | 0.486%
Cc1c(C(C)NC2CCN(C(C)C)CC2)cnn1-c1ccc(F)cc1F (stereo not given) | -6.58%
CN(C)CCCn1ccc(-c2cccc(-c3ccccn3)c2)n1 | -6.02%
O=C(c1ccccn1)N1Cc2nccn2CC(CN2CCOCC2)C1 (stereo not given) | 2.16%
CC(=O)c1cccc(NC(=O)Cn2cnc(-c3ccccc3)cc2=O)c1 | -12.3%
COc1cccc(CN(C)C(=O)CN2CCN(c3nccn3C)CC2)c1 | 14.3%
COc1cccc(N2CCN(CC(O)c3cc(C)ccc3C)CC2)c1 (stereo not given) | 4.91%
NCCn1cc(C(=O)NCc2ccccc2-n2cccn2)nn1 | -2.34%
Cc1nnc(CN2CCOC(c3ccc(Cl)cc3)C2)o1 (stereo not given) | 5.33%
N#Cc1ccc(CN2CCC(CCc3ccc(O)cc3)CC2)cc1 | 38.8%
CCCN1CCN(Cc2cc(Cl)cc(Cl)c2)[C@H]2CS(=O)(=O)C[C@H]21 | -2.45%
CCOc1ccccc1C(=O)N1CCCC(O)(CN(C)C)C1 (stereo not given) | -1.73%
CCS(=O)(=O)N1CCCn2cnc(COc3cccnc3)c2C1 | -0.00278%
CC(=O)Nc1nc(C(=O)NC(C)c2cccnc2)cs1 (stereo not given) | -4.21%
CCn1cnnc1CNC(=O)N1CCCCCC1 | -7.36%
CN(Cc1cccc2ncccc12)C(=O)CCC(F)(F)F | -3.05%
Cc1nc(Cn2c(=O)cnc3ccccc32)n(C)n1 | -0.825%
COC(=O)CCNC(=O)c1c[nH]cc1-c1cccc(OC)c1 | 4.89%
Cc1ccc(NCCCNC(=O)C2CCCN(Cc3ccco3)C2)nc1 (stereo not given) | 3.15%
